Source: ChEMBL document CHEMBL4715925, “Sulfamoylbenzamide-based Capsid Assembly Modulators for Selective Inhibition of Hepatitis B Viral Replication” (ACS Med Chem Lett, 2021)
pEC50, pIC50: −log10 of the molar value. Calls of active or inactive are those of the source. The calls are words filed in the database; no cut-off is given here.

Tests used:
[1] = Cytotoxicity against human HepG2 2.2.15 cells assessed as reduction in cell viability incubated for 5 days by MTT assay; format: cell-based; details: time 5 day
Procedure, shortened: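 HepG2.2.15 cells were incubated with compound, then cell viability was measured. Mean ± SD of three independent experiments.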

[2] = system: Hepatitis B virus; assay: Antiviral activity against Hepatitis B genotype D virus infected in HepG2 2.2.15 cells assessed as inhibition of viral DNA incubated for 5 days by qPCR analysis; format: functional, cell-based; details: HepG2 2.2.15, 120 h
Procedure, shortened: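 HepG2.2.15 cells were incubated with compound for 5 days. HBV DNA was then purified from the culture supernatant and quantified by real-time PCR.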

[3] = Selectivity index, ratio of CC50 for human […] cells to EC50 for Hepatitis B virus; format: toxicity; details: read-out: Ratio CC50/EC50
[4] = system: Hepatitis B virus; assay: Induction of recombinant Hepatitis B virus HBc (1-149)-His protein self-assembly expressed in Escherichia coli BL21 (DE3) assessed as long rod-shaped particles at 30 uM after 3 to 5 days of incubation by TEM analysis relative to control; details: filed as modulator, time 3-5 day
[5] = AUClast in Sprague-Dawley rat at 5 mg/kg, po by LC-MS/MS analysis; format: ADME, organism-based; design: time 0 - last, route oral, dose 5 mg/kg; details: in vivo
Procedure, shortened: (§1)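 Male SD rats, 5 mg/kg given i.v. or p.o.; plasma concentration–time courses followed. Parameters: Tmax, Cmax, terminal T1/2, AUClast, AUC to infinity, total plasma clearance, Vss, oral bioavailability (Ft). Values are mean ± SD of at least three independent experiments.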

[6] = Stability in rat plasma assessed as compound remaining at 5 uM incubated for 4 hrs by LC-MS/MS analysis; format: ADME, cell-free; details: read-out: Stabilty
Procedure, shortened: (§2)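 Incubated in rat or human plasma at 37 °C for 4 h; result is % compound remaining. n = 3, mean ± SD.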

[7] = Half life in Sprague-Dawley rat at 5 mg/kg, po by LC-MS/MS analysis; format: ADME, organism-based; details: in vivo; procedure, shortened: as §1
[8] = target: Cytochrome P450 2D6 (Homo sapiens, UniProt P10635); assay: Inhibition of human liver microsome CYP2D6 using dextromethorphan as substrate incubated for 20 mins by LC-MS/MS with HPLC analysis; format: ADME, microsomes
Cytochrome P450 2D6, sequence (P10635 whole entry): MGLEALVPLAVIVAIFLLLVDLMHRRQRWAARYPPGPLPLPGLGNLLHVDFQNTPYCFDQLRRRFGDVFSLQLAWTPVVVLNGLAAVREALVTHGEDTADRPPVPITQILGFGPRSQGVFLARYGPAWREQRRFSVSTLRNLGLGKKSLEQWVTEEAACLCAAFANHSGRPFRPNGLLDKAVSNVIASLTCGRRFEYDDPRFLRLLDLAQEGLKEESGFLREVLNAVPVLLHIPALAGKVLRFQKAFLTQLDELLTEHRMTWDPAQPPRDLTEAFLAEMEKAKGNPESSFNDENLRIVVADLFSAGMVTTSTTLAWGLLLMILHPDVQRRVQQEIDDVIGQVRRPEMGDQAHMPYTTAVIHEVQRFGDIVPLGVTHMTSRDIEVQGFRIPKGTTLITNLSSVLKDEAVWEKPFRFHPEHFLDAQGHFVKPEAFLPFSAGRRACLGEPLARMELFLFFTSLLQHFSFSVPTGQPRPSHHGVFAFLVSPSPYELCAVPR
Procedure, shortened: (§3)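 Cocktail-substrate assay in human liver microsomes; IC50 reported for CYP1A2, 2C9, 2C19, 2D6 and 3A4. n = 3, mean ± SD.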

[9] = AUClast in Sprague-Dawley rat at 5 mg/kg, iv by LC-MS/MS analysis; format: ADME, organism-based; design: route intravenous, time 0 - last, dose 5 mg/kg; details: in vivo; procedure, shortened: as §1
[10] = AUC (0 to infinity) in Sprague-Dawley rat at 5 mg/kg, po by LC-MS/MS analysis; format: ADME, organism-based; design: time infinity, route oral, dose 5 mg/kg; details: in vivo; procedure, shortened: as §1
[11] = target: Cytochrome P450 2C9 (Homo sapiens, UniProt P11712); assay: Inhibition of human liver microsome CYP2C9 using tolbutamide as substrate incubated for 20 mins by LC-MS/MS with HPLC analysis; format: ADME, microsomes; procedure, shortened: as §3
Cytochrome P450 2C9, sequence (P11712 whole entry): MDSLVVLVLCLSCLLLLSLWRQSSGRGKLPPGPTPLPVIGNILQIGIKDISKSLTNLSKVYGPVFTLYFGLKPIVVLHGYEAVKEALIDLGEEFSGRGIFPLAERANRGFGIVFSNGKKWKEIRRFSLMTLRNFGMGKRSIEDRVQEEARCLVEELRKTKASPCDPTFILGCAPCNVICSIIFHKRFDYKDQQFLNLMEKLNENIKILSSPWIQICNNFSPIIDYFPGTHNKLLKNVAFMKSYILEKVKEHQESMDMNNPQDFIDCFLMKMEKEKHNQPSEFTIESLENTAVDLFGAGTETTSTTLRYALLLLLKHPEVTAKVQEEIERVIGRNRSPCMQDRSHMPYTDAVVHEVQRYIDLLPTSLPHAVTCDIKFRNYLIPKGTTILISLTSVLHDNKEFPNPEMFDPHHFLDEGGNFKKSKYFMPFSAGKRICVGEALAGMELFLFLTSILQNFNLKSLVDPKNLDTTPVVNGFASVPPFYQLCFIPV

[12] = Cmax in Sprague-Dawley rat at 5 mg/kg, po by LC-MS/MS analysis; format: ADME, organism-based; design: route oral, dose 5 mg/kg; details: in vivo; procedure, shortened: as §1
[13] = Half life in Sprague-Dawley rat at 5 mg/kg, iv by LC-MS/MS analysis; format: ADME, organism-based; details: in vivo; procedure, shortened: as §1
[14] = Metabolic stability in rat liver microsomes assessed as compound remaining at 1 uM incubated for 30 mins by LC-MS/MS analysis; format: ADME, Microsome; details: read-out: Stabilty
Procedure, shortened: (§4)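 Phase-I stability in rat or human liver microsomes, given as % remaining after 30 min, with half-life also derived. n = 3, mean ± SD.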

[15] = target: Cytochrome P450 3A4 (Homo sapiens, UniProt P08684); assay: Inhibition of human liver microsome CYP3A4 using […] as substrate incubated for 20 mins by LC-MS/MS with HPLC analysis; format: ADME, microsomes; procedure, shortened: as §3
Cytochrome P450 3A4, sequence (P08684 whole entry): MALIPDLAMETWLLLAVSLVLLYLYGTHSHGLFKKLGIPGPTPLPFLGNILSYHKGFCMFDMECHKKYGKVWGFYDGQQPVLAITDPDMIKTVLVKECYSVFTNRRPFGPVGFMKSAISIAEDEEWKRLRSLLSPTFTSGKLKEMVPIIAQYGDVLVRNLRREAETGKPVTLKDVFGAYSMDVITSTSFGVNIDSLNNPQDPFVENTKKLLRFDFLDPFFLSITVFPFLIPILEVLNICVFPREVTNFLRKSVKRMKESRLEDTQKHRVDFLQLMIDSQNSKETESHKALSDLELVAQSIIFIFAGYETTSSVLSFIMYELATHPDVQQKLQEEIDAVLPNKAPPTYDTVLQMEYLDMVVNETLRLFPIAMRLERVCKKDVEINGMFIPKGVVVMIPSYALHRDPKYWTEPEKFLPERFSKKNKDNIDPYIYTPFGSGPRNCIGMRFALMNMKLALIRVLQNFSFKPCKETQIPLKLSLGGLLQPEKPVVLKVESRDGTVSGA

[16] = Protein binding in human plasma at 5 uM incubated for 4 hrs by LC-MS/MS analysis; format: ADME, cell-free; details: read-out: PPB (converted)
[17] = system: Hepatitis B virus; assay: Induction of recombinant Hepatitis B virus HBc (1-149)-His protein self-assembly expressed in Escherichia coli BL21 (DE3) assessed as short rod-shaped particles at 30 uM after 12 hrs of incubation by TEM analysis relative to control; details: filed as modulator
[18] = AUC (0 to infinity) in Sprague-Dawley rat at 5 mg/kg, iv by LC-MS/MS analysis; format: ADME, organism-based; design: time infinity, route intravenous, dose 5 mg/kg; details: in vivo; procedure, shortened: as §1
[19] = target: Cytochrome P450 2C19 (Homo sapiens, UniProt P33261); assay: Inhibition of human liver microsome CYP2C19 using S-mephenytoin as substrate incubated for 20 mins by LC-MS/MS with HPLC analysis; format: ADME, microsomes; procedure, shortened: as §3
Cytochrome P450 2C19, sequence (P33261 whole entry): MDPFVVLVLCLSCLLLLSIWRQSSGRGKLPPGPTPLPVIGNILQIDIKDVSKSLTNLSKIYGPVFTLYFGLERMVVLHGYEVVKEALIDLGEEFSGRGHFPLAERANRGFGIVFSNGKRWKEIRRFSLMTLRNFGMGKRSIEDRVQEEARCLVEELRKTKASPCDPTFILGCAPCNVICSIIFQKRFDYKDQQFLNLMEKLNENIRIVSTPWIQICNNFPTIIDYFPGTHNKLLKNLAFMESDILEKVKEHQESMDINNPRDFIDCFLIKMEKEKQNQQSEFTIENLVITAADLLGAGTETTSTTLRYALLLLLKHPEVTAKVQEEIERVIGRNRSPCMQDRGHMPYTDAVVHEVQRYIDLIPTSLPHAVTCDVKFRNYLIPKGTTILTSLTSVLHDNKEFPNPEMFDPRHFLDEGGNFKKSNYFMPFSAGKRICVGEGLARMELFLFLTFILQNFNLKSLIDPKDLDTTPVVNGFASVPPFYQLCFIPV

[20] = system: Hepatitis B virus; assay: Induction of recombinant Hepatitis B virus HBc (1-149)-His protein self-assembly expressed in Escherichia coli BL21 (DE3) assessed as spherical shaped particles at 30 uM after 12 hrs of incubation by TEM analysis relative to control; details: filed as modulator
[21] = Metabolic stability in rat liver microsomes assessed as half life at 1 uM incubated for 30 mins by LC-MS/MS analysis; format: ADME, Microsome; procedure, shortened: as §4
[22] = target: Voltage-gated inwardly rectifying potassium channel KCNH2 (Homo sapiens, UniProt Q12809); assay: Inhibition of human ERG by fluorescence polarization assay
Voltage-gated inwardly rectifying potassium channel KCNH2, sequence (Q12809 whole entry): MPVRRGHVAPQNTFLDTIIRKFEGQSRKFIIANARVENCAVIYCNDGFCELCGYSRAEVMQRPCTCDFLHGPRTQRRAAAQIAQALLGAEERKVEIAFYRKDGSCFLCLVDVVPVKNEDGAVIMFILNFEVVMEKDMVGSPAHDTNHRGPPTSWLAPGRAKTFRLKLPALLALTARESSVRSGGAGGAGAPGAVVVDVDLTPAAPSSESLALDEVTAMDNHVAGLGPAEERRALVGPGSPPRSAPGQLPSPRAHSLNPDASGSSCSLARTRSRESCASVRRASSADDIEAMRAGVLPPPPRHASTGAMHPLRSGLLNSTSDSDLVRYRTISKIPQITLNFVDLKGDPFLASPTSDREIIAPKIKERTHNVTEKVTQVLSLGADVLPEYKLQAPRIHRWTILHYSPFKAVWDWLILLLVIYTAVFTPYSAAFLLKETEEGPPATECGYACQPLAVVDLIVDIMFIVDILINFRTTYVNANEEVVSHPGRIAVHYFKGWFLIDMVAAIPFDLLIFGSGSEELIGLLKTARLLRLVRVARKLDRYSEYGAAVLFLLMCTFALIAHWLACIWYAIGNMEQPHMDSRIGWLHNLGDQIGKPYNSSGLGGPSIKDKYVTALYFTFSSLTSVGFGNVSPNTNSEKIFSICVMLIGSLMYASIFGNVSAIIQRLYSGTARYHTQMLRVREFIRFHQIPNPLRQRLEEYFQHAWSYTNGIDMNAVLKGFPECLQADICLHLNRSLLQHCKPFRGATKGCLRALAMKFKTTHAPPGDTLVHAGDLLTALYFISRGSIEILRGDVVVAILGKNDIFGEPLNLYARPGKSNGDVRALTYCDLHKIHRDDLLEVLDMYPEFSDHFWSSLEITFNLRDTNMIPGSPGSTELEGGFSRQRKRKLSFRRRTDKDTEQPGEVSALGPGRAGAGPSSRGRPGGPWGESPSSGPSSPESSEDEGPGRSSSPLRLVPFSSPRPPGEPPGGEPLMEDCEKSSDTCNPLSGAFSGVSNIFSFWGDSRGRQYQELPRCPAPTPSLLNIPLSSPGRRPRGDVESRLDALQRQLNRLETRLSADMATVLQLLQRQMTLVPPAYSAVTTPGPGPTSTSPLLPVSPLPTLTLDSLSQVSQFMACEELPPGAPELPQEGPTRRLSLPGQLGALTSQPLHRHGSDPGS

[23] = Stability in human plasma assessed as compound remaining at 5 uM incubated for 4 hrs by LC-MS/MS analysis; format: ADME, cell-free; details: read-out: Stabilty; procedure, shortened: as §2
[24] = Volume of distribution at steady state in Sprague-Dawley rat at 5 mg/kg, iv by LC-MS/MS analysis; format: ADME, organism-based; details: in vivo, read-out: Vdss; procedure, shortened: as §1
[25] = Tmax in Sprague-Dawley rat at 5 mg/kg, po by LC-MS/MS analysis; format: ADME, organism-based; details: in vivo; procedure, shortened: as §1
[26] = Protein binding in rat plasma at 5 uM incubated for 4 hrs by LC-MS/MS analysis; format: ADME, cell-free; details: read-out: PPB (converted)
[27] = Metabolic stability in human liver microsomes assessed as half life at 1 uM incubated for 30 mins by LC-MS/MS analysis; format: ADME, Microsome; procedure, shortened: as §4
[28] = target: T1, Cytochrome P450 1A2 (Homo sapiens, UniProt P05177); assay: Inhibition of human liver microsome CYP1A2 using phenacetin as substrate incubated for 20 mins by LC-MS/MS with HPLC analysis; format: ADME, microsomes; procedure, shortened: as §3
T1 sequence (P05177 whole entry): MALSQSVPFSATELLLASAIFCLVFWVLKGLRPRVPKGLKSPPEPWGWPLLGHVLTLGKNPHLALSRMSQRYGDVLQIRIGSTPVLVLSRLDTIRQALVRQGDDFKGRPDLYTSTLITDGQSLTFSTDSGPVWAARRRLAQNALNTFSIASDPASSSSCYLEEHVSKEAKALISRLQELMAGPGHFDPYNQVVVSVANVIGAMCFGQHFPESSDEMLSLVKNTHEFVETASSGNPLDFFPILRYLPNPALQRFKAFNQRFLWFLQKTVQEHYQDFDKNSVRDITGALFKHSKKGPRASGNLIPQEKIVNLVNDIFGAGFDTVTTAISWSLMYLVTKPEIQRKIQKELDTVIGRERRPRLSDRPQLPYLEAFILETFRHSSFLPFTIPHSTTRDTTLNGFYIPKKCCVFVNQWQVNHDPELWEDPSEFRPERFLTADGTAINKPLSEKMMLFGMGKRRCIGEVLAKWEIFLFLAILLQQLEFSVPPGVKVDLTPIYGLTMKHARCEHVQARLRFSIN

[29] = Metabolic stability in human liver microsomes assessed as compound remaining at 1 uM incubated for 30 mins by LC-MS/MS analysis; format: ADME, Microsome; details: read-out: Stabilty; procedure, shortened: as §4
[30] = system: Hepatitis B virus; assay: Induction of recombinant Hepatitis B virus HBc (1-149)-His protein self-assembly expressed in Escherichia coli BL21 (DE3) assessed as longer tubular shaped particles at 30 uM after 3 to 5 days of incubation by TEM analysis relative to control; details: filed as modulator, time 3-5 day
[31] = Oral bioavailability in Sprague-Dawley rat at 5 mg/kg by LC-MS/MS analysis; format: ADME, organism-based; details: in vivo; procedure, shortened: as §1
[32] = Clearance in Sprague-Dawley rat at 5 mg/kg, iv by LC-MS/MS analysis; format: ADME, organism-based; details: in vivo; procedure, shortened: as §1
[33] = system: Hepatitis B virus; assay: Induction of recombinant Hepatitis B virus HBc (1-149)-His protein self-assembly expressed in Escherichia coli BL21 (DE3) at 30 uM by TEM analysis relative to control; details: filed as modulator, time 3-5 day, TDE = time-dependent effect

SMILES: Nc1cc(F)c(S(=O)(=O)N2CCC(O)CC2)cc1C(=O)Nc1ccc(Cl)c(C(F)(F)F)c1
- CC50 at 120 h [1]: 17.8 µM
- pEC50 [2]: < 5.48

SMILES: Nc1cc(F)c(S(=O)(=O)N2CCC(O)CC2)cc1C(=O)Nc1ccc(C(F)(F)F)c(F)c1
- CC50 at 120 h [1]: 5.9 µM
- pEC50 [2]: < 5.48

SMILES: N#Cc1cc(NC(=O)c2cc(S(=O)(=O)N3CCC(O)CC3)c(F)cc2N)ccc1F
- CC50 at 120 h [1]: > 900 µM
- selectivity ratio [3]: > 833
- pEC50 [2]: 5.97

SMILES: Nc1cc(F)c(S(=O)(=O)N2CCC(O)CC2)cc1C(=O)Nc1ccc(F)c(C(F)(F)F)c1
- CC50 at 120 h [1]: 47.3 µM
- selectivity ratio [3]: 21.7
- pEC50 [2]: 5.66

SMILES: Nc1cc(F)c(S(=O)(=O)N2CCC(O)CC2)cc1C(=O)Nc1ccc(Cl)c(F)c1
- CC50 at 120 h [1]: 20.3 µM
- selectivity ratio [3]: 9.3
- pEC50 [2]: 5.66

SMILES: Nc1cc(F)c(S(=O)(=O)N2CCC(O)CC2)cc1C(=O)Nc1ccc(Cl)c(C(F)F)c1
- CC50 at 120 h [1]: 30.1 µM
- pEC50 [2]: < 5.48

SMILES: Nc1cc(F)c(S(=O)(=O)N2CCC(O)CC2)cc1C(=O)Nc1ccc(F)c(F)c1
- Activity [4]: Active
- AUC(0-t) [5]: 2080 ng·h/mL
- CC50 at 120 h [1]: 16 µM
- remaining at 4 h, 5 µM [6]: 84.6%
- half-life [7]: 3.84 h
- pIC50 [8]: 4.53
- AUC(0-t) [9]: 2450 ng·h/mL
- AUC(0-inf) [10]: 2100 ng·h/mL
- pIC50 [11]: 4.60
- Cmax [12]: 480 ng/mL
- half-life [13]: 1.22 h
- remaining at 0.5 h, 1 µM [14]: 67.9%
- pIC50 [15]: 4.39
- fraction unbound at 4 h, 5 µM [16]: 0.035
- Activity [17]: Active
- AUC(0-inf) [18]: 2500 ng·h/mL
- pIC50 [19]: 4.74
- Activity [20]: Active
- half-life at 1 µM [21]: 0.867 h
- pIC50 [22]: 4.30
- remaining at 4 h, 5 µM [23]: 93.6%
- Vd [24]: 2.88 L/kg
- Tmax [25]: 1.67 h
- fraction unbound at 4 h, 5 µM [26]: 0.073
- half-life at 1 µM [27]: 1.24 h
- pIC50 [28]: < 4.00
- selectivity ratio [3]: 53.3
- remaining at 0.5 h, 1 µM [29]: 68.1%
- Activity [30]: Active
- bioavailability [31]: 84.2%
- clearance [32]: 34.2 mL/min/kg
- inhibition [33]: Tde
- pEC50 [2]: 6.52

SMILES: N#Cc1cc(NC(=O)c2cc(S(=O)(=O)N3CCC(O)CC3)c(F)cc2N)ccc1Cl
- CC50 at 120 h [1]: > 900 µM
- pEC50 [2]: < 5.48
